# Assay results published in ChEMBL document CHEMBL1148485, “Synthesis and biological evaluation of new selective cytotoxic cyclolignans derived from podophyllotoxin” (J Med Chem, 2004).
# What was measured:
# HeLa [1] = assay: Tested for effect of compound on G0/G1 cell cycle phase and apoptosis in HeLa cells at a dose of 10E-7 for 48 hr; format: functional, Homo sapiens
# How it was run: (§1)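 HeLa cells were grown in DMEM with 10% heat-inactivated FCS and 2 mM L-glutamine at 37 °C in 5% CO2. They were exposed to 10^-6 to 10^-8 M for 24, 48 or 72 h. Then (3-5)×10^5 cells were fixed overnight in 70% ethanol at 4 °C, PBS-washed, and given 1 mg/mL RNase A plus 20 µg/mL propidium iodide for 1 h at room temperature. DNA content was read by flow cytometry. Sub-G1 (hypodiploid) % counted as apoptotic. Untreated controls were run in parallel. Representative of three independent experiments.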
# HeLa [2] = assay: Tested for effect of compound on S cell cycle phase and apoptosis in HeLa cells at a dose of 10E-8 for 72 hr; format: functional, Homo sapiens
# How it was run: (§2)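 HeLa cells grown in DMEM with 10% heat-inactivated FCS, 2 mM L-glutamine, penicillin and gentamicin at 37 °C, 5% CO2. Exposed to compound at 10^-6 to 10^-8 M for 24, 48 or 72 h, untreated controls run in parallel. (3-5) × 10^5 cells fixed overnight in 70% ethanol at 4 °C, then RNase A plus propidium iodide. Phase fractions measured by flow cytometry, with sub-G1 (hypodiploid) cells counted as apoptotic. Three independent experiments.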
# HeLa [3] = assay: Tested for effect of compound on G2/M cell cycle phase and apoptosis in HeLa cells at a dose of 10E-8 for 48 hr; format: functional, Homo sapiens; how it was run: as §2
# HeLa [4] = assay: Tested for effect of compound on G0/G1 cell cycle phase and apoptosis in HeLa cells at a dose of 10E-7 for 72 hr; format: functional, Homo sapiens; how it was run: as §1
# HeLa [5] = assay: Tested for effect of compound on Sub-G1 cell cycle phase and apoptosis in HeLa cells at a dose of 10E-6 for 72 hr; format: functional, Homo sapiens; how it was run: as §2
# A549 = assay: In vitro cytotoxicity against A-549 (human lung carcinoma) cell line.; format: functional, cell-based
# HeLa [6] = assay: Tested for effect of compound on S cell cycle phase and apoptosis in HeLa cells at a dose of 10E-6 for 72 hr; format: functional, Homo sapiens; how it was run: as §2
# HeLa [7] = assay: Tested for effect of compound on Sub-G1 cell cycle phase and apoptosis in HeLa cells at a dose of 10E-7 for 72 hr; format: functional, Homo sapiens; how it was run: as §2
# SK-MEL-28 = assay: Tested in vitro for antineoplastic activity against MEL-28 (human melanoma) tumor cell line; format: functional, cell-based
# How it was run: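 MEL-28 cells seeded at 2 × 10^4 cells/well in MEM–10% FCS containing graded compound concentrations. Incubated 4 days at 37 °C, 10% CO2, 98% humidity. Stained with crystal violet and inhibition judged against untreated controls, which were kept in exponential growth. Mean of duplicate wells.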
# HeLa [8] = assay: Tested for effect of compound on G0/G1 cell cycle phase and apoptosis in HeLa cells at a dose of 10E-8 for 24 hr; format: functional, Homo sapiens; how it was run: as §1
# HeLa [9] = assay: Tested for effect of compound on G0/G1 cell cycle phase and apoptosis in HeLa cells at a dose of 10E-8 for 48 hr; format: functional, Homo sapiens; how it was run: as §1
# HeLa [10] = assay: Tested for effect of compound on Sub-G1 cell cycle phase and apoptosis in HeLa cells at a dose of 10E-6 for 24 hr; format: functional, Homo sapiens; how it was run: as §2
# HeLa [11] = assay: Tested for effect of compound on G2/M cell cycle phase and apoptosis in HeLa cells at a dose of 10E-6 for 48 hr; format: functional, Homo sapiens; how it was run: as §1
# HT-29 = assay: In vitro cytotoxicity against HT-29 (human colon carcinoma) cell line.; format: functional, cell-based
# HeLa [12] = assay: Tested for effect of compound on G0/G1 cell cycle phase and apoptosis in HeLa cells at a dose of 10E-6 for 24 hr; format: functional, Homo sapiens; how it was run: as §1
# HeLa [13] = assay: Tested for effect of compound on G2/M cell cycle phase and apoptosis in HeLa cells at a dose of 10E-8 for 24 hr; format: functional, Homo sapiens; how it was run: as §2
# HeLa [14] = assay: Tested for effect of compound on G2/M cell cycle phase and apoptosis in HeLa cells at a dose of 10E-6 for 24 hr; format: functional, Homo sapiens; how it was run: as §1
# HeLa [15] = assay: Tested for effect of compound on Sub-G1 cell cycle phase and apoptosis in HeLa cells at a dose of 10E-8 for 72 hr; format: functional, Homo sapiens; how it was run: as §2
# HeLa [16] = assay: Tested for effect of compound on S cell cycle phase and apoptosis in HeLa cells at a dose of 10E-7 for 48 hr; format: functional, Homo sapiens; how it was run: as §2
# HeLa [17] = assay: Tested for effect of compound on G0/G1 cell cycle phase and apoptosis in HeLa cells at a dose of 10E-7 for 24 hr; format: functional, Homo sapiens; how it was run: as §1
# HeLa [18] = assay: Tested for effect of compound on G2/M cell cycle phase and apoptosis in HeLa cells at a dose of 10E-7 for 72 hr; format: functional, Homo sapiens; how it was run: as §2
# HeLa [19] = assay: Tested for effect of compound on Sub-G1 cell cycle phase and apoptosis in HeLa cells at a dose of 10E-8 for 24 hr; format: functional, Homo sapiens; how it was run: as §2
# HeLa [20] = assay: Tested for effect of compound on G0/G1 cell cycle phase and apoptosis in HeLa cells at a dose of 10E-6 for 48 hr; format: functional, Homo sapiens; how it was run: as §1
# HeLa [21] = assay: Tested for effect of compound on G0/G1 cell cycle phase and apoptosis in HeLa cells at a dose of 10E-8 for 72 hr; format: functional, Homo sapiens; how it was run: as §1
# HeLa [22] = assay: Tested for effect of compound on S cell cycle phase and apoptosis in HeLa cells at a dose of 10E-6 for 24 hr; format: functional, Homo sapiens; how it was run: as §2
# HeLa [23] = assay: Tested for effect of compound on S cell cycle phase and apoptosis in HeLa cells at a dose of 10E-6 for 48 hr; format: functional, Homo sapiens; how it was run: as §2
# HeLa [24] = assay: Tested for effect of compound on S cell cycle phase and apoptosis in HeLa cells at a dose of 10E-8 for 24 hr; format: functional, Homo sapiens; how it was run: as §2
# P388 = assay: Tested in vitro for antineoplastic activity against P-388 (lymphoid neoplasm from DBA/2 mouse) tumor cell line; format: functional, cell-based
# How it was run: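 P-388 cells seeded at 1 × 10^4 cells/well in MEM–10% FCS containing graded compound concentrations. Incubated 4 days at 37 °C, 10% CO2, 98% humidity. Inhibition scored by inverted microscopy against untreated controls, which were kept in exponential growth. Mean of duplicate wells.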
# HeLa [25] = assay: Tested for effect of compound on Sub-G1 cell cycle phase and apoptosis in HeLa cells at a dose of 10E-6 for 48 hr; format: functional, Homo sapiens; how it was run: as §2
# HeLa [26] = assay: Tested for effect of compound on G2/M cell cycle phase and apoptosis in HeLa cells at a dose of 10E-7 for 24 hr; format: functional, Homo sapiens; how it was run: as §2
# HeLa [27] = assay: Tested for effect of compound on G2/M cell cycle phase and apoptosis in HeLa cells at a dose of 10E-8 for 72 hr; format: functional, Homo sapiens; how it was run: as §2
# HeLa [28] = assay: Tested for effect of compound on S cell cycle phase and apoptosis in HeLa cells at a dose of 10E-7 for 72 hr; format: functional, Homo sapiens; how it was run: as §2
# HeLa [29] = assay: Tested for effect of compound on Sub-G1 cell cycle phase and apoptosis in HeLa cells at a dose of 10E-8 for 48 hr; format: functional, Homo sapiens; how it was run: as §2
# HeLa [30] = assay: Tested for effect of compound on S cell cycle phase and apoptosis in HeLa cells at a dose of 10E-8 for 48 hr; format: functional, Homo sapiens; how it was run: as §2
# HeLa [31] = assay: Tested for effect of compound on Sub-G1 cell cycle phase and apoptosis in HeLa cells at a dose of 10E-7 for 24 hr; format: functional, Homo sapiens; how it was run: as §2
# [32] = Selectivity index is the ratio of IC50 of P-388 cell line to that of HT-29; format: functional
# HeLa [33] = assay: Tested for effect of compound on G2/M cell cycle phase and apoptosis in HeLa cells at a dose of 10E-6 for 72 hr; format: functional, Homo sapiens; how it was run: as §2
# HeLa [34] = assay: Tested for effect of compound on G0/G1 cell cycle phase and apoptosis in HeLa cells at a dose of 10E-6 for 72 hr; format: functional, Homo sapiens; how it was run: as §1
# HeLa [35] = assay: Tested for effect of compound on Sub-G1 cell cycle phase and apoptosis in HeLa cells at a dose of 10E-7 for 48 hr; format: functional, Homo sapiens; how it was run: as §2
# HeLa [36] = assay: Tested for effect of compound on S cell cycle phase and apoptosis in HeLa cells at a dose of 10E-7 for 24 hr; format: functional, Homo sapiens; how it was run: as §2
# HeLa [37] = assay: Tested for effect of compound on G2/M cell cycle phase and apoptosis in HeLa cells at a dose of 10E-7 for 48 hr; format: functional, Homo sapiens; how it was run: as §2
smiles,measurement,setting,value
CCn1nccc1/N=C/C1=Cc2cc3c(cc2C(c2cc(OC)c(OC)c(OC)c2)[C@@H]1C(=O)OC)OCO3 (stereo partly specified),Activity,HeLa [1],49.5%
same,Activity,HeLa [2],12.2%
same,Activity,HeLa [3],28.2%
same,Activity,HeLa [4],37.7%
same,Activity,HeLa [5],39.6%
same,IC50,"A549; Homo sapiens, A549",960 nM
same,Activity,HeLa [6],8.1%
same,Activity,HeLa [7],5.6%
same,IC50,SK-MEL-28,960 nM
same,Activity,HeLa [8],56.4%
same,Activity,HeLa [9],56%
same,Activity,HeLa [10],2.1%
same,Activity,HeLa [11],49.4%
same,IC50,"HT-29; Homo sapiens, HT-29",48 nM
same,Activity,HeLa [12],6.8%
same,Activity,HeLa [13],24.1%
same,Activity,HeLa [14],81.5%
same,Activity,HeLa [15],2.3%
same,Activity,HeLa [16],13%
same,Activity,HeLa [17],55.6%
same,Activity,HeLa [18],44.4%
same,Activity,HeLa [19],1.3%
same,Activity,HeLa [20],16%
same,Activity,HeLa [21],60.1%
same,Activity,HeLa [22],9.6%
same,Activity,HeLa [23],10.8%
same,Activity,HeLa [24],18.2%
same,IC50,P388,960 nM
same,Activity,HeLa [25],23.8%
same,Activity,HeLa [26],24.3%
same,Activity,HeLa [27],25.4%
same,Activity,HeLa [28],12.3%
same,Activity,HeLa [29],1.7%
same,Activity,HeLa [30],14.1%
same,Activity,HeLa [31],1.8%
same,Selectivity index,[32],20
same,Activity,HeLa [33],21%
same,Activity,HeLa [34],31.3%
same,Activity,HeLa [35],1.9%
same,Activity,HeLa [36],18.3%
same,Activity,HeLa [37],35.6%
COC(=O)[C@@H]1C(/C=N/c2ccccc2O)=Cc2cc3c(cc2C1c1cc(OC)c(OC)c(OC)c1)OCO3 (stereo partly specified),IC50,"A549; Homo sapiens, A549",> 9700 nM
same,IC50,SK-MEL-28,> 9700 nM
same,IC50,"HT-29; Homo sapiens, HT-29",970 nM
CC/N=C/C1=Cc2cc3c(cc2[C@@H](c2cc(OC)c(OC)c(OC)c2)[C@@H]1C(=O)OC)OCO3 (stereo in doubt; 11),IC50,A549; a549,110 nM
same,IC50,HT-29; ht-29,34 nM
COC(=O)[C@@H]1C(/C=N/CCO)=Cc2cc3c(cc2C1c1cc(OC)c(OC)c(OC)c1)OCO3 (stereo partly specified),IC50,"A549; Homo sapiens, A549",110 nM
same,IC50,SK-MEL-28,210 nM
same,IC50,"HT-29; Homo sapiens, HT-29",21 nM
same,IC50,P388,210 nM
same,Selectivity index,[32],10
